Hits are enriched below; roughly 2.6% of the tested compounds scored in any of these assays.
IMP-1 inh – IMP-1 metallo-beta-lactamase inhibitors, primary screen, biochemical, epi-absorbance readout, Pseudomonas aeruginosa enzyme; purified IMP-1, nitrocefin hydrolysis, epi-absorbance fluorescence; metallo-beta-lactamase IMP-1 (Pseudomonas aeruginosa); 290,000 compounds, 0.45% hits; inhibition, % at 5.6 µM; AID 1556, 2009;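 active means inhibition above the mean plus 3 SD of all compounds in the same screening run, cut at about 4.5% in these data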;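 further: 0% = IMP-1 with DMSO and 100% = DMSO wells lacking enzyme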
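System: purified IMP-1; amount: IMP-1 0.2 nM before substrate addition; compound: single dose, 5.6 µM; times: 25 °C, 15 min preincubation, 25 min reaction; signal: Epi-absorbance via hydrolysed-nitrocefin quenching of white-plate fluorescence, 480/530 nm, EDTA stop; benchmarks: DMSO with and without IMP-1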
RanGTP-Imp inh – inhibitors of RanGTP-importin-beta interaction, primary screen, biochemical, FRET, CFP-Ran, YFP-importin-beta, homogeneous; Ran GTPase (GTP-bound) - importin-beta complex; cell-free CFP-Ran/YFP-importin-beta FRET ratio; inhibition, % (concentration not given with the values); 300,000 compounds, 1.1% hits; AID 2216, 2009;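 active means more than half of the replicate wells show a fall in the fluorescence ratio signal beyond about 16%, limit read from the data, passing the limit was not always enough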;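 further: 0% = DMSO wells and 100% = Ran loaded with GDP instead of GTP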
Runt-SMMHC FRET – inhibitors of RUNX1 Runt–CBFb-SMMHC binding, primary screen, biochemical, FRET, Cerulean-Runt, Venus-CBFb-SMMHC, uHTS; Cerulean-Runt/Venus-CBFb-SMMHC FRET ratio 530/480, 1 h; inhibition, % at 20 µM; 220,000 compounds, 0.74% hits;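 active means mean inhibition across duplicate retests at 20 µM reaching about 50%, limit read from the data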;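 further: 0% = DMSO wells and 100% = wells with excess untagged CBFb-SMMHC; inhibitors lower the FRET ratio by blocking Runt binding to CBFb-SMMHC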
Target sequence (Q01196 whole entry, looked up): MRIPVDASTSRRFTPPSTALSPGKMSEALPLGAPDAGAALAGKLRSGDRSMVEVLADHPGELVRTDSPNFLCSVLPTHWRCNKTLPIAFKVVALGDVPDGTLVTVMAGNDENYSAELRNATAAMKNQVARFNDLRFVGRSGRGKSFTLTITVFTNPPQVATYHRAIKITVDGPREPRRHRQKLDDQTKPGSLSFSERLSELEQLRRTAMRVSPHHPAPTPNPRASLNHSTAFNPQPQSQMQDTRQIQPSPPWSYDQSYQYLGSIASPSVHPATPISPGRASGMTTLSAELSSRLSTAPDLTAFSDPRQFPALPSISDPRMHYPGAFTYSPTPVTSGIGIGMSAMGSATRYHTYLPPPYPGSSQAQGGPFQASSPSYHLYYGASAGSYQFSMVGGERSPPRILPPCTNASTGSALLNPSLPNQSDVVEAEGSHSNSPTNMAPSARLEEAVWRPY
Target sequence (Q13951 whole entry, looked up): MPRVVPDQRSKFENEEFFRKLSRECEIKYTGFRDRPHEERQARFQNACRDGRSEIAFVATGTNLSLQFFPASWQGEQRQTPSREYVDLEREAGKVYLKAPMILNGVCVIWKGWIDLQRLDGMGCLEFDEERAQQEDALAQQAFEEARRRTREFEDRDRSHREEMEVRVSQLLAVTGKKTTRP
VIM-2 inhibitor – VIM-2 metallo-beta-lactamase inhibitors, primary screen, biochemical, epi-absorbance readout, Pseudomonas aeruginosa enzyme; purified VIM-2, nitrocefin hydrolysis, epi-absorbance fluorescence; inhibition, % at 5.6 µM; 290,000 compounds, 0.89% hits; AID 1527, 2009;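 active means inhibition above the mean of all tested compounds plus 3 SD, cutoff set per screening run, cut at about 7.5% in these data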;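 further: red hydrolysis product quenches plate fluorescence so inhibitors raise well fluorescence; 0% = enzyme with DMSO and 100% = DMSO without enzyme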
Runt-CBFb FRET – inhibitors of RUNX1 Runt–CBFb binding, primary screen, biochemical, FRET, Cerulean-Runt, Venus-CBFb, uHTS | 220,000 compounds, 0.46% hits | inhibition, % at 20 µM | AID 1496, 2009 | Runt-related transcription factor 1 (Homo sapiens) + Core-binding factor subunit beta … | Cerulean-Runt/Venus-CBFb FRET ratio 530/480, 1 h;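 active means inhibition over about 50% at 20 µM in the single-dose screen, limit read from the data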;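 further: 0% = DMSO wells and 100% = excess unlabeled CBFb competitor control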
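Assay system: Cerulean-Runt domain / Medium: Tris 50 mM pH 7.5, KCl, K2SO4, 0.01% BSA / Timing: protein complex preformed 1 h, compound exposure 1 h, room temperature, dark / Measured by: FRET, excitation 422 nm, emission at 530 and 480 nm / Evaluation: loss of energy transfer signal / Control set: 5 µM unlabeled CBFb as full-inhibition high control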
The depositor's hits bear a star; u = inconclusive; x = not tested or not shown; ! = a repeat was not active.

SMILES | IMP-1 inh | RanGTP-Imp inh | Runt-SMMHC FRET | VIM-2 inhibitor | Runt-CBFb FRET
CC1CN(c2sc(S(C)(=O)=O)nc2S(=O)(=O)c2ccc(Cl)cc2)CC(C)O1 (stereo not drawn) | -1 | 16* | x | 0 | x
CC(C)N1CCc2c(sc(NC(=O)CCS(=O)(=O)c3ccccc3)c2C#N)C1 | -1 | 169* | x | -5 | x
O=C(COC(=O)/C=C/c1ccccc1Cl)NCCNC(=O)COC(=O)/C=C/c1ccccc1Cl | -2 | -2 | x | -2 | x
CN(CC(=O)O)S(=O)(=O)c1cccs1 | -4 | -1 | -5 | -4 | 0
CC(Oc1ccc2c3c(c(=O)oc2c1)CCC3)C(=O)NCCN1CCOCC1 (stereo not drawn) | -2 | 3 | x | 12* | x
O=C(/C=C/c1ccc(F)cc1)N1CCCN(C(=O)/C=C/c2ccc(F)cc2)CC1 | -4 | -5 | 0 | -2 | -3
N#Cc1c(NC(=O)C(=O)NCCCN2CCOCC2)sc2c1CCC2 | -1 | 5 | x | -2 | x
O=C(c1cc(Cl)nc2ccccc12)N1CCN(S(=O)(=O)c2ccccc2[N+](=O)[O-])CC1 | 4.5* | -1 | x | -1 | x
O=C(c1nn2c(C(F)(F)F)cc(-c3ccccc3)nc2c1Cl)N1CCN2CCCC2C1 (stereo not drawn) | -1 | 2 | x | 9.1* | x
N=c1oc2ccc3ccccc3c2cc1-c1nc(-c2ccccc2)cs1 | -6 | 73* | 29 | -2 | 22
CCOC(=O)c1nn(-c2cccc(Cl)c2)c(C)c1C(C)=O | -4 | 1 | 1 | -1 | 1
CCOc1ccccc1NC(=O)CSc1nc(=O)n(CCN2CCOCC2)c2c1CCCC2 | x | -1 | x | x | x
CCOC(=O)c1c(NC(=S)NCc2ccccc2)sc2c1CCN(C(=O)OCC)C2 | -5 | 4 | -2 | -4 | 1
Nc1c(C=C2C=CC(=O)C=C2)c(=O)nc2sc(CC(=O)N3CCCCC3)nn12 | -3 | 5 | x | 3 | x
CCN(C(=O)CN1C(=O)COc2ccc(S(=O)(=O)N3CCCCCC3)cc21)c1cccc(C)c1 | -2 | 6 | x | -2 | x
Cc1ccc(-c2nc(C(=O)NCCCN3CCOCC3)cc3c2[nH]c2ccccc23)cc1 | -3 | 8 | x | 1 | x
Cc1cc(=O)[nH]c(-c2cccnc2)n1 | -1 | 22* | -5 | -1 | -1
O=C(OCc1ccc(F)cc1)c1ccc2c(c1)-c1ccccc1C2=O | 4.6* | -3 | -8 | -2 | -4
O=C(NC1CCCCC1)c1cc2nc(-c3ccco3)cc(C(F)(F)F)n2n1 | -6 | 6 | 7 | -2 | -2
CC1(C)CC(=O)C2=C(C1)OC(N)=C(C#N)C2CCc1ccccc1 (stereo not drawn) | 4.7* | x | 2 | 1 | -3
CCC(C)(C)n1nnnc1C(c1cc2cc3c(cc2[nH]c1=O)OCO3)N1CCN(C)CC1 (stereo not drawn) | -3 | 3 | 66* | -1 | 40
Cc1ccc2nc(N3CCC(C(=O)O)CC3)nc(-c3ccccc3)c2c1 | 0 | 3 | 65 | 0 | 15
O=C(Cc1nc2ccccc2[nH]1)N/N=C/c1ccccc1 | -4 | x | 0 | -4 | 2
COc1ccc(-c2cc(C(F)F)n3ncc(C(=O)NCC4CCCO4)c3n2)cc1 (stereo not drawn) | -7 | 58* | 62* | 3 | 18
COc1cccc(CCN2CCC(CNS(=O)(=O)c3cc(-c4cc(C)no4)ccc3C)CC2)c1 | -4 | 0 | x | -2 | x
SMILES | IMP-1 inh | RanGTP-Imp inh | Runt-SMMHC FRET | VIM-2 inhibitor | Runt-CBFb FRET
Cc1c(OC(C)C(=O)NCC2CCC(C(=O)O)CC2)ccc2c3c(c(=O)oc12)CCCC3 (stereo not drawn) | -4 | 1 | x | -2 | x
c1csc(CCNc2ncnc3sc4c(c23)CCC4)c1 | x | -1 | -2 | x | -2
COc1nc(N)c(S(=O)(=O)c2ccccc2C)cc1C#N | -2 | 5 | 60* | -1 | 20
CC(=O)N(CN1C(=O)c2ccccc2C1=O)c1cccc(C)c1 | -1 | 1 | -2 | 0 | -2
COc1ccc(NC(=O)c2nc[nH]c2C(=O)N2CCN(C(=O)OC(C)(C)C)CC2)cc1 | x | 25* | 0 | x | 0
COc1ccc(Cn2c(O)c(/C=N/NC(=O)c3cccnc3)c3ccccc3c2=O)cc1 | -1 | 10 | 86* | 0 | 21
CCC(C)n1c(=N)c(C#N)cc2c(=O)n3cc(C)ccc3nc21 (stereo not drawn) | -3 | 5 | x | 0 | x
Cc1ccc(N=Cc2c(O)c3ccccc3n(C)c2=O)cc1 | -1 | 5 | x | 3 | x
Cc1nnc(-c2ccc(Cl)cc2)[nH]c1=O | -1 | -11 | -1 | -3 | 0
Cc1ccc(Cc2c(C)c(C#N)c3[nH]c4ccccc4n3c2=O)cc1 | -1 | 21* | 2 | 0 | -1
COc1ccc(-n2nnnc2SCC(=O)c2ccc(O)c(O)c2)cc1 | -3 | -4 | -3 | 7 | 4
O=C(O)c1ccc(-c2ccc(/C=C3\NC(=O)N(Cc4ccc(Cl)cc4)C3=O)o2)cc1 | -3 | x | 84* | -4 | 98*
O=C1c2cccc3cccc(c23)C(=O)N1CCN1CCN(C(=S)Nc2ccccc2)CC1 | -3 | 3 | -1 | 7.8* | -2
CCOc1cc2c(cc1C=O)OC(C)C2 (stereo not drawn) | 0 | -1 | -5 | 2 | 0
CCOC(=O)C(C#N)=C1CCN(Cc2ccccc2)CC1 | 0 | 51* | x | -1 | x
Cc1ccc2nc3c(cc2c1)c(NC(=O)c1ccco1)nn3CC(C)C | -3 | 78* | 81* | 0 | 50
COC(=O)c1c(N(S(C)(=O)=O)S(C)(=O)=O)sc2c1CCN(c1ncc(C(F)(F)F)cc1Cl)C2 | 3 | 2 | 79* | -2 | 65*
O=C(O)c1cc(Cl)c2c(c1)[C@@H]1C=CC[C@@H]1[C@H](c1ccc(S(=O)(=O)N3CCOCC3)cc1)N2 | 11* | -3 | -5 | 1 | 8
Cc1ccc(Cn2nnc3c(=O)[nH]c(C4CCN(S(=O)(=O)c5ccc(F)cc5)CC4)nc32)cc1 | 18* | 7 | 0 | -3 | -2
CC(C)(Oc1ccc(Cl)cc1)C(=O)NCC(c1ccco1)N1CCCCC1 (stereo not drawn) | x | 2 | x | x | x
Cc1ccc2nc3c(cc(C#N)c(=O)n3CC3CCCO3)c(=O)n2c1 (stereo not drawn) | -3 | x | 65* | -6 | 52*
Cc1coc2c(C)c3oc(=O)c(CCC(=O)NCCCN4CCOCC4)c(C)c3cc12 | -1 | u | x | 11* | x
CC(C)C(NC(=O)c1c(F)cccc1F)C(=O)NCCc1ccc(S(N)(=O)=O)cc1 (stereo not drawn) | -2 | 2 | x | -3 | x
CN1CCC2(CC1)C1CN(C)CC=C1C(C#N)=C(N)C2(C#N)C#N (stereo not drawn) | 1 | 43* | 75* | 2 | 71*!
Cc1nn(CCc2n[nH]c(=S)n2-c2ccc(F)cc2)c(C)c1[N+](=O)[O-] | -3 | 1 | 4 | -1 | 6

Bioassay records (PubChem BioAssay)
